# Results reported in ChEMBL document CHEMBL1649117, “GRL-02031, a novel nonpeptidic protease inhibitor (PI) containing a stereochemically defined fused cyclopentanyltetrahydrofuran potent against multi-PI-resistant human immunodeficiency virus type 1 in vitro” (Antimicrob Agents Chemother, 2009).
# Key:
# [1] = system: Human immunodeficiency virus 1; test: Antiviral activity against HIV1 subtype C 97ZA003 infected in human PHA-PBM cells after 7 days by MTT assay; assay type: functional, organism-based; settings: Human immunodeficiency virus 1, subtype C 97ZA003, PBMC, 168 h
# [2] = system: Human immunodeficiency virus 2; test: Antiviral activity against HIV2 ROD infected in human MT2 cells after 7 days by MTT assay; assay type: functional, organism-based; settings: Human immunodeficiency virus 2, ISOLATE ROD, MT2, 168 h
# [3] = system: Human immunodeficiency virus 1; test: Antiviral activity against HIV1 subtype E 92TH019 infected in human PHA-PBM cells after 7 days by MTT assay; assay type: functional, organism-based; settings: Human immunodeficiency virus 1, subtype E 92TH019, PBMC, 168 h
# [4] = system: Human immunodeficiency virus 1; test: Antiviral activity against HIV1 NL4-3 harboring D30N mutation in protease encoding region infected in human […] cells assessed as inhibition of p24 Gag protein production by ELISA; assay type: functional, organism-based; settings: Human immunodeficiency virus 1, NL4-3
# How it was run: (§1)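 Protease PCR fragments (ApaI/SmaI) were cloned into pHIV-1NLSma, and virions were harvested from transfected 293T cells over 48 h. MT-4 target cells (10^5/ml) were infected with 100 TCID50s, with or without drug, at 37°C. Day-7 supernatant p24 Gag was read by chemiluminescent enzyme immunoassay.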
# [5] = system: Human immunodeficiency virus 1; test: Antiviral activity against HIV1 JRFL infected in human PHA-PBM cells after 7 days by MTT assay; assay type: functional, organism-based; settings: Human immunodeficiency virus 1, JRFL, PBMC, 168 h
# [6] = system: Human immunodeficiency virus 1; test: Antiviral activity against HIV1 NL4-3 harboring I85V mutation in protease encoding region infected in human […] cells assessed as inhibition of p24 Gag protein production by ELISA; assay type: functional, organism-based; settings: Human immunodeficiency virus 1, NL4-3; how it was run: as §1
# [7] = system: Human immunodeficiency virus 1; test: Ratio of EC50 for ritonavir to compound against HIV1 NL4-3 harboring I84V/I85V mutation in protease encoding region infected in human […] cells; assay type: functional
# [8] = system: Human immunodeficiency virus 1; test: Ratio of EC50 for HIV1 NL4-3 harboring M46I mutation in protease encoding region infected in human […] cells to EC50 for HIV1 NL4-3 infected in human MT4 cells; assay type: functional
# [9] = system: Human immunodeficiency virus 1; test: Ratio of EC50 for amprenavir to compound against HIV1 NL4-3 harboring Q58E mutation in protease encoding region infected in human […] cells; assay type: functional
# [10] = system: Human immunodeficiency virus 1; test: Ratio of EC50 for amprenavir to compound against HIV1 NL4-3 harboring L10F/M46I/I47V/V82I/I85V mutation in protease encoding region infected in human […] cells; assay type: functional
# [11] = system: Human immunodeficiency virus 1; test: Antiviral activity against HIV1 NL4-3 harboring G48V mutation in protease encoding region infected in human […] cells assessed as inhibition of p24 Gag protein production by ELISA; assay type: functional, organism-based; settings: Human immunodeficiency virus 1, NL4-3; how it was run: as §1
# [12] = system: Human immunodeficiency virus 1; test: Ratio of EC50 for HIV1 NL4-3 harboring I47V mutation in protease encoding region infected in human […] cells to EC50 for HIV1 NL4-3 infected in human MT4 cells; assay type: functional
# [13] = system: Human immunodeficiency virus 1; test: Antiviral activity against HIV1 NL4-3 harboring L90M mutation in protease encoding region infected in human […] cells assessed as inhibition of p24 Gag protein production by ELISA; assay type: functional, organism-based; settings: Human immunodeficiency virus 1, NL4-3; how it was run: as §1
# [14] = system: Human immunodeficiency virus 1; test: Ratio of EC50 for HIV1 NL4-3 harboring G48V mutation in protease encoding region infected in human […] cells to EC50 for HIV1 NL4-3 infected in human MT4 cells; assay type: functional
# [15] = system: Human immunodeficiency virus 1; test: Ratio of EC50 for ritonavir to compound against HIV1 NL4-3 harboring V82I/I85V mutation in protease encoding region infected in human […] cells; assay type: functional
# [16] = system: Human immunodeficiency virus 1; test: Antiviral activity against HIV1 NL4-3 harboring I50V mutation in protease encoding region infected in human […] cells assessed as inhibition of p24 Gag protein production by ELISA; assay type: functional, organism-based; settings: Human immunodeficiency virus 1, NL4-3; how it was run: as §1
# [17] = system: Human immunodeficiency virus 1; test: Antiviral activity against HIV1 NL4-3 harboring V82I/I85V mutation in protease encoding region infected in human […] cells assessed as inhibition of p24 Gag protein production by ELISA; assay type: functional, organism-based; settings: Human immunodeficiency virus 1, NL4-3; how it was run: as §1
# [18] = system: Human immunodeficiency virus 1; test: Ratio of EC50 for HIV1 NL4-3 harboring I84V mutation in protease encoding region infected in human […] cells to EC50 for HIV1 NL4-3 infected in human MT4 cells; assay type: functional
# [19] = system: Human immunodeficiency virus 1; test: Ratio of EC50 for ritonavir to compound against HIV1 NL4-3 harboring I85V mutation in protease encoding region infected in human […] cells; assay type: functional
# [20] = system: Human immunodeficiency virus 1; test: Ratio of EC50 for HIV1 NL4-3 harboring L33F mutation in protease encoding region infected in human […] cells to EC50 for HIV1 NL4-3 infected in human MT4 cells; assay type: functional
# [21] = system: Human immunodeficiency virus 1; test: Antiviral activity against HIV1 NL4-3 harboring M46I/I47V mutation in protease encoding region infected in human […] cells assessed as inhibition of p24 Gag protein production by ELISA; assay type: functional, organism-based; settings: Human immunodeficiency virus 1, NL4-3; how it was run: as §1
# [22] = system: Human immunodeficiency virus 1; test: Ratio of EC50 for HIV1 NL4-3 harboring L10F/M46I/I47V/V82I/I85V mutation in protease encoding region infected in human […] cells to EC50 for HIV1 NL4-3 infected in human MT4 cells; assay type: functional
# [23] = system: Human immunodeficiency virus 1; test: Ratio of EC50 for HIV1 NL4-3 harboring L10F mutation in protease encoding region infected in human […] cells to EC50 for HIV1 NL4-3 infected in human MT4 cells; assay type: functional
# [24] = system: Human immunodeficiency virus 1; test: Antiviral activity against HIV1 NL4-3 harboring L10F/I47V/V82I/I85V mutation in protease encoding region infected in human […] cells assessed as inhibition of p24 Gag protein production by ELISA; assay type: functional, organism-based; settings: Human immunodeficiency virus 1, NL4-3; how it was run: as §1
# [25] = system: Human immunodeficiency virus 1; test: Ratio of EC50 for ritonavir to compound against HIV1 NL4-3 harboring L10F/I47V/V82I/I85V mutation in protease encoding region infected in human […] cells; assay type: functional
# [26] = system: Human immunodeficiency virus 1; test: Ratio of EC50 for HIV1 NL4-3 harboring L10F/I47V/V82I/I85V mutation in protease encoding region infected in human […] cells to EC50 for HIV1 NL4-3 infected in human MT4 cells; assay type: functional
# [27] = system: Human immunodeficiency virus 1; test: Ratio of EC50 for saquinavir to compound against HIV1 NL4-3 harboring G48V mutation in protease encoding region infected in human […] cells; assay type: functional
# [28] = system: Human immunodeficiency virus 1; test: Antiviral activity against HIV1 NL4-3 harboring L33F mutation in protease encoding region infected in human […] cells assessed as inhibition of p24 Gag protein production by ELISA; assay type: functional, organism-based; settings: Human immunodeficiency virus 1, NL4-3; how it was run: as §1
# [29] = system: Human immunodeficiency virus 1; test: Ratio of EC50 for amprenavir to compound against HIV1 NL4-3 harboring L10F mutation in protease encoding region infected in human […] cells; assay type: functional
# [30] = system: Human immunodeficiency virus 1; test: Ratio of EC50 for HIV1 NL4-3 harboring I50V mutation in protease encoding region infected in human […] cells to EC50 for HIV1 NL4-3 infected in human MT4 cells; assay type: functional
# [31] = system: Human immunodeficiency virus 1; test: Ratio of EC50 for HIV1 NL4-3 harboring D30N mutation in protease encoding region infected in human […] cells to EC50 for HIV1 NL4-3 infected in human MT4 cells; assay type: functional
# [32] = system: Human immunodeficiency virus 1; test: Antiviral activity against HIV1 NL4-3 harboring I84V mutation in protease encoding region infected in human […] cells assessed as inhibition of p24 Gag protein production by ELISA; assay type: functional, organism-based; settings: Human immunodeficiency virus 1, NL4-3; how it was run: as §1
compound,measurement,setting,value
COc1ccc(S(=O)(=O)N(C[C@@H]2CCC(=O)N2)C[C@@H](O)[C@H](Cc2ccccc2)NC(=O)O[C@@H]2C[C@@H]3CCO[C@@H]3C2)cc1,EC50,[1],15 nM
same,EC50,[2],600 nM
same,EC50,[3],15 nM
same,EC50,[4],20 nM
same,EC50,[5],15 nM
same,EC50,[6],24 nM
same,Ratio EC50,[7],14.8
same,Ratio EC50,[8],1.2
same,Ratio EC50,[9],1
same,Ratio EC50,[10],10
same,EC50,[11],40 nM
same,Ratio EC50,[12],1.6
same,EC50,[13],32 nM
same,Ratio EC50,[14],1.7
same,Ratio EC50,[15],1.6
same,EC50,[16],15 nM
same,EC50,[17],35 nM
same,Ratio EC50,[18],1.3
same,Ratio EC50,[19],2.1
same,Ratio EC50,[20],1.2
same,EC50,[21],73 nM
same,Ratio EC50,[22],>43
same,Ratio EC50,[23],1.6
same,EC50,[24],430 nM
same,Ratio EC50,[25],1.9
same,Ratio EC50,[26],18.7
same,Ratio EC50,[27],5.1
same,EC50,[28],28 nM
same,Ratio EC50,[29],1.4
same,Ratio EC50,[30],0.7
same,Ratio EC50,[31],0.9
same,EC50,[32],30 nM
